Apaf-1 act – human Apaf-1 activation | O14727 | Apaf-1 apoptosome caspase-3 activation, DEVD-Rh110 fluorescence; active compounds read low | activity change, negative = activation, % at 20 µM | 0.31% of 330,000 active | AID 489031;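 active = activity change at or below -40% at 20 µM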
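Material: biochemical Apaf-1 apoptosome reconstitution; Medium: 20 mM HEPES buffer, pH 7.5, containing CHAPS and BSA; Reagent: dATP, cytochrome c, and (Z-DEVD)2-Rh110 caspase-3 substrate; Times: 30 min preincubation, 50 min reaction, room temperature; Signal: Rh110 fluorescence, excitation 480 nm, emission 540 nm; Measure: Caspase-3 activity via Apaf-1.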
Rh110 act interf – interferes with Rh110 fluorescence, flagging false Apaf-1 activators. shares compounds with Apaf-1 act. Rh110 fluorescence interference, quenched caspase reaction, Ex480/Em540. 980 tested, under 10 active. fluorescence interference (activity change), % at 20 µM, hits read low;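 active = mean activity change at or below -40% when tested at 20 µM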
Apaf-1 act conf2 – confirmation of human Apaf-1 activators; 5% of 980 active; AID 504617; shares compounds with Apaf-1 act; activity change, negative = activation, % at 20 µM; reconstituted apoptosome caspase-3 activity, DEVD-Rh110 fluorescence; active compounds read low;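 active = mean activity change at or below -40%, meaning activation of 40% or more, at 20 µM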
Large screens that a line does not name were inactive (follow-up assays come after a bar, where shown). Not all results are given here.

C#CCOCCOCCOCCNc1nc(N2CCN(C(=O)[C@H](CCCCN)n3cc([C@@H](N)[C@H](C)CC)nn3)CC2)nc(N2CCN(C(=O)[C@H](CCC(=O)O)n3cc([C@@H](N)CCCCN)nn3)CC2)n1	none
C#CCOCCOCCOCCNc1nc(N2CCN(C(=O)C([C@@H](C)O)n3cc([C@@H](N)CCCCN)nn3)CC2)nc(N2CCN(C(=O)[C@H](CCCN=C(N)N)n3cc(C(N)[C@@H](C)CC)nn3)CC2)n1 (stereo partly drawn)	none
COc1ccc(C(C[N+](=O)[O-])c2c(C)[nH]n(-c3ccccc3)c2=O)cc1 (stereo not drawn)	none
CS(=O)(=O)N(CC(=O)Nc1ccccc1C(=O)N1CCOCC1)c1cccc(F)c1	Apaf-1 act -57 | Rh110 act interf inactive | Apaf-1 act conf2 inactive
CCOC(=O)N1CCN(S(=O)(=O)N2CCCC(C(=O)NCCCN3CCCCC3CC)C2)CC1 (stereo not drawn)	Apaf-1 act -61 | Rh110 act interf inactive | Apaf-1 act conf2 inactive
CCCCOc1ccc(C(=O)NCC(=O)NCC(c2cccs2)N2CCOCC2)cc1 (stereo not drawn)	none
CC(C)COC(=O)c1nnsc1NC(=O)Nc1ccccc1	Apaf-1 act -63 | Rh110 act interf inactive | Apaf-1 act conf2 inactive
N#Cc1c(N2CCCCC2)nc(N)c2c(N)nc3c(c12)CC(c1ccccc1)O3 (stereo not drawn)	none
Nc1ccc2nc(-c3cccc(-c4nc5ccc(N)cc5[nH]4)n3)[nH]c2c1	none
CCCCn1nnc(NC(=O)Cc2ccc(Cl)cc2)n1	Apaf-1 act -95 | Rh110 act interf inactive | Apaf-1 act conf2 inactive
O=c1[nH]nc(CNc2ccc(O)cc2)c2ccccc12	none
CCCCCCCCCCCCN1[C@@H](CC(=O)O)c2cc(C(F)(F)F)ccc2S1(=O)=O	none
COc1ccc(S(N)(=O)=O)cc1-c1nnc2c3ccccc3c(C)nn12	Apaf-1 act -54 | Rh110 act interf inactive | Apaf-1 act conf2 inactive
CCCCNC(=O)C(C1CCCCC1)N(CCN(C)C)C(=O)CCCN1C(=O)NC(c2ccc(-c3ccccc3)cc2)C(C(=O)OCc2ccccc2)=C1C (stereo not drawn)	none
CC(=O)OCC(=O)[C@@]1(O)CC[C@H]2[C@@H]3CCC4=CC(=O)CC[C@]4(C)[C@H]3[C@@H](O)C[C@@]21C	none
O=C1C=C(Nc2ccccc2C(=O)O)c2ccccc2C1=O	none
Cc1ccc(C(=O)N/C(=C\c2ccc(-c3ccccc3[N+](=O)[O-])o2)C(=O)NCCCN(C)C)cc1	none
COc1ccc(CNC(=O)c2c(C)oc3c2C(=O)c2ccccc2C3=O)cc1	none
CN1CCN(c2nc(-c3ccc(C(C)(C)C)cc3)nc3ccccc23)CC1	none
COc1cc(CNc2ccc(N3CCOCC3)cc2)cc(Br)c1OC	Apaf-1 act -85 | Rh110 act interf inactive | Apaf-1 act conf2 inactive
OC(CNC1CCCc2ccccc21)COc1ccc2ccccc2c1 (stereo not drawn)	none
CN(C)CCOc1ccc(-c2c(-c3ccsc3)sc3ccccc23)cc1	none
CC/C(=N/Nc1cccc(C)c1)c1cnnc(SC)n1	none
O=C(Nc1cccc2cccnc12)c1cccc([N+](=O)[O-])c1	Apaf-1 act -342 | Rh110 act interf inactive | Apaf-1 act conf2 inactive
COc1ccccc1NC1=C(N2CCCCC2)C(=O)c2ccccc2C1=O	none
CC(NC(=O)Nc1ccc(F)cc1)c1ccc2c(c1)OCO2 (stereo not drawn)	Apaf-1 act -71 | Rh110 act interf inactive | Apaf-1 act conf2 inactive
O=C(NC(Cc1ccccc1)C(=O)NCc1ccccn1)c1ccco1 (stereo not drawn)	Apaf-1 act -187 | Rh110 act interf inactive | Apaf-1 act conf2 inactive
CCN(CC)c1nc(N)c2c(N)nc(OC)cc2c1C#N	none
Cc1oc2c(c1C(=O)NCc1cccnc1)C(=O)c1ccccc1C2=O	none
CCN1CCN(Cc2ccc(NC(=O)c3cc(NC(=O)c4cc(-c5ccc(OC)cc5)n[nH]4)cc(OC)c3)cc2C(F)(F)F)CC1	none
CCOc1cc(CNc2ccc(N(C)C)cc2)cc(Br)c1OCC(=O)NC(C)(C)C	none
COc1ccc(Cn2c(SCc3ccccc3C)nc3cc(OC)c(OC)cc3c2=N)cc1	none
NC(=S)NNc1cccc2cccnc12	none
CCOC(=O)c1c2ccc(OCC(=O)NN)cc2n2ccccc12	none
COc1ccc2c(c1)c1ccc3c(c1n2C)C(=O)C=CC3=O	none
COCCNc1nc(C)cc(-c2cc(C(=O)Nc3ccccc3)on2)n1	Apaf-1 act -53 | Rh110 act interf inactive | Apaf-1 act conf2 inactive
Cc1[nH]n(-c2ccccc2)c(=O)c1C(C[N+](=O)[O-])c1ccc(Br)cc1 (stereo not drawn)	none
